Values joined by “and” are separate entries in the source; they are usually repeats but may differ in a detail not shown here. Identical values can stand only once.
What was measured:
Mus musculus [1] = assay: Concentration required to prevent seizures upon intraperitoneal administration in mice in MES (maximal electroshock seizure) test.; assay type: functional
In short: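 Male CF-1 mice dosed ip with compound in 30% PEG 400 (one compound in acacia). Pilot groups of 4 mice per dose tested at 0.5, 1 and 4 h for protection against maximal electroshock seizures.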

Mus musculus [2] = species on record: Mus musculus; assay: (§1) Neurotoxic dose (TD50) from horizontal screen in mice; assay type: toxicity, organism-based; details: in vivo
In short: (§2)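 Male CF-1 mice, ip dosing in 30% PEG 400 unless otherwise noted. Trained mice are placed on a 13 × 13 cm no. 4 mesh wire screen on a vertical rod, which is rotated 180°. Impairment is scored as failure to climb to the top within 1 min. TD50 comes from a dose-response at the time of peak anticonvulsant activity, with 3–4 doses and 12 mice/dose. Some entries used the rotorod instead.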

[3] = as §1; assay type: toxicity, organism-based; details: mouse, in vivo; in short: as §2
[4] = Mus musculus, ip, read-out: ED50

Row | SMILES | ED50 (Mus musculus [1]; [4]) | other results
1 | CC(=O)NC(NC(=O)C(F)(F)F)C(=O)NCc1ccccc1 (stereo unspecified) | > 300 mg/kg | 
2 | CCS(=O)(=O)C(NC(C)=O)C(=O)NCc1ccccc1 (stereo unspecified) | > 100 mg/kg | 
3 | CC(=O)NC(C(=O)NCc1ccccc1)N(C)C (stereo unspecified) | 45.3 mg/kg | 
4 | CC(=O)NC(NC(C)=O)C(=O)NCc1ccccc1 |  | ED50 (Mus musculus [1]): <300 mg/kg and >100 mg/kg
5 | CC[S+]([O-])C(NC(C)=O)C(=O)NCc1ccccc1 (stereo unspecified) | > 100 mg/kg | 
6 | CSC(NC(C)=O)C(=O)NCc1ccccc1 (stereo unspecified) | > 100 mg/kg | 
7 | COC(NC(C)=O)C(=O)NCc1ccccc1 (stereo unspecified) |  | TD50 (Mus musculus [2]): > 100 mg/kg and < 300 mg/kg
8 | CONC(NC(C)=O)C(=O)NCc1ccccc1 (stereo unspecified) | 6.2 mg/kg | TD50 [3]: 46 mg/kg
9 | CON(C)C(NC(C)=O)C(=O)NCc1ccccc1 (stereo unspecified) | 6.7 mg/kg | TD50 [3]: 50.5 mg/kg
10 | CC(=O)NC(Sc1ccccc1)C(=O)NCc1ccccc1 (stereo unspecified) | > 300 mg/kg | 
11 | CC(=O)NC(C(=O)NCc1ccccc1)c1ccco1 (stereo unspecified) |  | TD50 [3]: 40 mg/kg
12 | CC(=O)NC(NNC(=O)OCc1ccccc1)C(=O)NCc1ccccc1 (stereo unspecified) | 55.6 mg/kg | 
13 | CC(=O)NC(NNc1ccccc1)C(=O)NCc1ccccc1 (stereo unspecified) | 100 mg/kg | 
14 | CCOC(NC(C)=O)C(=O)NCc1ccccc1 (stereo unspecified) | 62 mg/kg | TD50 [3]: > 112 mg/kg
15 | CC(=O)NC(C(=O)NCc1ccccc1)[N+](C)(C)C.F[B-](F)(F)F (stereo unspecified) | > 100 mg/kg | 
16 | CC(=O)NC(C(=O)NCc1ccccc1)N1CCCO1 (stereo unspecified) | 31.4 mg/kg | 
17 | CC(=O)NC(N)C(=O)NCc1ccccc1 (stereo unspecified) | 65.1 mg/kg | 
18 | CC(=O)NC(C(=O)NCc1ccccc1)N(C)O (stereo unspecified) | 30 mg/kg | 
19 | CC(=O)NC(Nc1ccccc1)C(=O)NCc1ccccc1 (stereo unspecified) | > 300 mg/kg | 
20 | CC(=O)NC(Nc1cc[nH]n1)C(=O)NCc1ccccc1 (stereo unspecified) | 100 mg/kg | 
21 | CC(=O)NC(Oc1ccccc1)C(=O)NCc1ccccc1 (stereo unspecified) | > 100 mg/kg | 
22 | CC(=O)NC(O)C(=O)NCc1ccccc1 (stereo unspecified) | 80.1 mg/kg | 
23 | CC(=O)NC(NO)C(=O)NCc1ccccc1 (stereo unspecified) | 100 mg/kg | 

Reference: ChEMBL document CHEMBL1125809, “Preparation and anticonvulsant activity of a series of functionalized alpha-heteroatom-substituted amino acids” (J Med Chem, 1991)
